{"source": "paper PMC5858725", "about": "(Biochemistry, 2017)", "molecules": {"B1": {"name": "Cys-less: C58A/C64M/C98A/C239T/C377A/C468S variant of CYP3A4 from codon-optimized synthetic gene (protein, UniProt P08684 2-503, looked up, variant C58A C64M C98A C239T C377A C468S)", "Cytochrome P450 3A4": "ALIPDLAMETWLLLAVSLVLLYLYGTHSHGLFKKLGIPGPTPLPFLGNILSYHKGFAMFDMEMHKKYGKVWGFYDGQQPVLAITDPDMIKTVLVKEAYSVFTNRRPFGPVGFMKSAISIAEDEEWKRLRSLLSPTFTSGKLKEMVPIIAQYGDVLVRNLRREAETGKPVTLKDVFGAYSMDVITSTSFGVNIDSLNNPQDPFVENTKKLLRFDFLDPFFLSITVFPFLIPILEVLNITVFPREVTNFLRKSVKRMKESRLEDTQKHRVDFLQLMIDSQNSKETESHKALSDLELVAQSIIFIFAGYETTSSVLSFIMYELATHPDVQQKLQEEIDAVLPNKAPPTYDTVLQMEYLDMVVNETLRLFPIAMRLERVAKKDVEINGMFIPKGVVVMIPSYALHRDPKYWTEPEKFLPERFSKKNKDNIDPYIYTPFGSGPRNCIGMRFALMNMKLALIRVLQNFSFKPSKETQIPLKLSLGGLLQPEKPVVLKVESRDGTVSGA", "modifications": "Δ3–22 truncation"}}, "key": {"WT CYP3A4 [1]": {"tested_on": "WT CYP3A4", "test": "Stopped flow ligand binding kinetics, WT CYP3A4", "set-up": "species or system human", "conditions": "for Percentage of absorbance change observed during the fast kinetic phase / Percentage of absorbance change observed during the slow kinetic phase: 40 μM ligand"}, "opt-WT CYP3A4 [2]": {"biological_target": "T1, opt-WT CYP3A4 (Homo sapiens, UniProt P08684)", "test": "Stopped flow ligand binding kinetics, opt-WT CYP3A4", "conditions": "for Percentage of absorbance change observed during the fast kinetic phase / Percentage of absorbance change observed during the slow kinetic phase: 40 μM ligand"}, "Cys-less CYP3A4 [3]": {"biological_target": "T2, Cys-less CYP3A4 (Homo sapiens, UniProt P08684, C239T/C377A/C468S/C58A/C64M/C98A)", "test": "Stopped flow ligand binding kinetics, Cys-less CYP3A4", "conditions": "for Percentage of absorbance change observed during the fast kinetic phase / Percentage of absorbance change observed during the slow kinetic phase: 40 μM ligand"}, "opt-WT CYP3A4 [4]": {"biological_target": "T1, opt-WT CYP3A4"}, "Cys-less CYP3A4 [5]": {"biological_target": "T2, Cys-less CYP3A4"}, "WT CYP3A4 [6]": {"tested_on": "WT CYP3A4", "conditions": "cited from earlier work"}, "Cys-less CYP3A4 [7]": {"biological_target": "T2, Cys-less CYP3A4", "test": "BFC O-debenzylase activity in reconstituted system with CPR", "assay_type": "biochemical", "conditions": "0.1–0.6 M phosphate pH 7.4, all studied conditions; relative to WT and opt-WT", "summary_of_the_method": "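N-terminally truncated (Δ3–22) CYP3A4 carrying C58A/C64M/C98A/C239T/C377A/C468S, co-expressed with GroESL in E. coli C41(DE3). […] Lipid-free reconstitution with rat cytochrome P450 reductase. Substrate 7-benzyloxy(4-trifluoromethyl)coumarin, O-debenzylated to a fluorescent product that is read fluorimetrically.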"}, "CPR": {"tested_on": "CPR", "test": "Kinetics of CYP3A4 reduction with CPR", "assay_type": "biochemical, rat", "conditions": "anaerobic"}, "[8]": {"conditions": "2 μM CYP3A4 mixed with 40 μM ligand, 0.6 M phosphate pH 7.4"}, "[9]": {"conditions": "CO-saturated 0.1 M phosphate pH 7.4, 1 μM CYP3A4 and CPR, 30 μM MDZ, 100 μM NADPH"}}, "note": "Read-outs that look alike come from different tables or passages of the source."}
{"molecule": "CC(C)C[C@H]1C(=O)N2CCC[C@H]2[C@]2(O)O[C@](NC(=O)[C@@H]3C=C4c5cccc6[nH]c(Br)c(c56)C[C@H]4N(C)C3)(C(C)C)C(=O)N12", "note": "[BEC, bromoergocryptine]", "values": [{"measurement": "Percentage of absorbance change observed during the fast kinetic phase", "setting": "WT CYP3A4 [1]; 0.1 M phosphate pH 7.4", "result": 52, "unit": "%"}, {"measurement": "Percentage of absorbance change observed during the slow kinetic phase", "setting": "WT CYP3A4 [1]; 0.1 M phosphate pH 7.4", "result": 48, "unit": "%"}, {"measurement": "Percentage of absorbance change observed during the fast kinetic phase", "setting": "opt-WT CYP3A4 [2]; 0.1 M phosphate pH 7.4", "result": 49, "unit": "%"}, {"measurement": "Percentage of absorbance change observed during the slow kinetic phase", "setting": "opt-WT CYP3A4 [2]; 0.1 M phosphate pH 7.4", "result": 51, "unit": "%"}, {"measurement": "Percentage of absorbance change observed during the fast kinetic phase", "setting": "Cys-less CYP3A4 [3]; 0.1 M phosphate pH 7.4", "result": 54, "unit": "%"}, {"measurement": "Percentage of absorbance change observed during the slow kinetic phase", "setting": "Cys-less CYP3A4 [3]; 0.1 M phosphate pH 7.4", "result": 46, "unit": "%"}, {"measurement": "affinity lower than WT (from Ks)", "setting": "opt-WT CYP3A4 [4]", "result": "1.5–2 fold"}, {"measurement": "Kd", "setting": "opt-WT CYP3A4 [4]; pH 7.4", "result": "0.77 ± 0.14", "unit": "µM"}, {"measurement": "affinity lower than WT (from Ks)", "setting": "Cys-less CYP3A4 [5]", "result": "1.5–2 fold"}, {"measurement": "Kd", "setting": "Cys-less CYP3A4 [5]; pH 7.4", "result": "0.45 ± 0.06", "unit": "µM"}, {"measurement": "Kd", "setting": "WT CYP3A4 [6]; read-out: Equilibrium Titrations, Ks, determined previously", "result": 0.3, "unit": "µM"}]}
{"molecule": "O=c1cc(C(F)(F)F)c2ccc(OCc3ccccc3)cc2o1", "note": "[BFC, 7-benzyloxy-(4-trifluoromethyl)coumarin]", "values": [{"measurement": "BFC oxidation (debenzylation) by Cys-less CYP3A4, faster than WT and opt-WT", "setting": "Cys-less CYP3A4 [7]", "result": "6–8 fold"}]}
{"molecule": "Cc1ncc2n1-c1ccc(Cl)cc1C(c1ccccc1F)=NC2", "note": "[MDZ, midazolam]", "values": [{"measurement": "Ligand Binding Kinetics, kfast", "setting": "WT CYP3A4 [1]; [8]", "result": "3.4 ± 0.3", "unit": "s⁻¹"}, {"measurement": "Ligand Binding Kinetics, kslow", "setting": "WT CYP3A4 [1]; [8]", "result": "0.23 ± 0.04", "unit": "s⁻¹"}, {"measurement": "Percentage of absorbance change observed during the fast kinetic phase", "setting": "WT CYP3A4 [1]; 0.1 M phosphate pH 7.4", "result": 70, "unit": "%"}, {"measurement": "Percentage of absorbance change observed during the slow kinetic phase", "setting": "WT CYP3A4 [1]; 0.1 M phosphate pH 7.4", "result": 30, "unit": "%"}, {"measurement": "Percentage of absorbance change observed during the fast kinetic phase", "setting": "WT CYP3A4 [1]; 0.6 M phosphate pH 7.4", "result": 82, "unit": "%"}, {"measurement": "Percentage of absorbance change observed during the slow kinetic phase", "setting": "WT CYP3A4 [1]; 0.6 M phosphate pH 7.4", "result": 18, "unit": "%"}, {"measurement": "Ligand Binding Kinetics, kfast", "setting": "opt-WT CYP3A4 [2]; [8]", "result": "0.26 ± 0.03", "unit": "s⁻¹"}, {"measurement": "Ligand Binding Kinetics, kslow", "setting": "opt-WT CYP3A4 [2]; [8]", "result": "0.027 ± 0.004", "unit": "s⁻¹"}, {"measurement": "Percentage of absorbance change observed during the fast kinetic phase", "setting": "opt-WT CYP3A4 [2]; 0.1 M phosphate pH 7.4", "result": 43, "unit": "%"}, {"measurement": "Percentage of absorbance change observed during the slow kinetic phase", "setting": "opt-WT CYP3A4 [2]; 0.1 M phosphate pH 7.4", "result": 57, "unit": "%"}, {"measurement": "Percentage of absorbance change observed during the fast kinetic phase", "setting": "opt-WT CYP3A4 [2]; 0.6 M phosphate pH 7.4", "result": 49, "unit": "%"}, {"measurement": "Percentage of absorbance change observed during the slow kinetic phase", "setting": "opt-WT CYP3A4 [2]; 0.6 M phosphate pH 7.4", "result": 51, "unit": "%"}, {"measurement": "Ligand Binding Kinetics, kfast", "setting": "Cys-less CYP3A4 [3]; [8]", "result": "0.27 ± 0.02", "unit": "s⁻¹"}, {"measurement": "Ligand Binding Kinetics, kslow", "setting": "Cys-less CYP3A4 [3]; [8]", "result": "0.036 ± 0.003", "unit": "s⁻¹"}, {"measurement": "Percentage of absorbance change observed during the fast kinetic phase", "setting": "Cys-less CYP3A4 [3]; 0.1 M phosphate pH 7.4", "result": 40, "unit": "%"}, {"measurement": "Percentage of absorbance change observed during the slow kinetic phase", "setting": "Cys-less CYP3A4 [3]; 0.1 M phosphate pH 7.4", "result": 60, "unit": "%"}, {"measurement": "Percentage of absorbance change observed during the fast kinetic phase", "setting": "Cys-less CYP3A4 [3]; 0.6 M phosphate pH 7.4", "result": 43, "unit": "%"}, {"measurement": "Percentage of absorbance change observed during the slow kinetic phase", "setting": "Cys-less CYP3A4 [3]; 0.6 M phosphate pH 7.4", "result": 57, "unit": "%"}, {"measurement": "Kd", "setting": "WT CYP3A4 [6]; read-out: Equilibrium Titrations, Ks, 0.1 M phosphate, determined previously", "result": 4.8, "unit": "µM"}, {"measurement": "Kd", "setting": "WT CYP3A4 [6]; read-out: Equilibrium Titrations, Ks, 0.6 M phosphate, determined previously", "result": 1.8, "unit": "µM"}]}
{"molecule": "CC(C)c1nc(CN(C)C(=O)N[C@H](C(=O)N[C@@H](Cc2ccccc2)C[C@H](O)[C@H](Cc2ccccc2)NC(=O)OCc2cncs2)C(C)C)cs1", "note": "[RIT, ritonavir]", "values": [{"measurement": "Percentage of absorbance change observed during the fast kinetic phase", "setting": "WT CYP3A4 [1]; 0.1 M phosphate pH 7.4", "result": 70, "unit": "%"}, {"measurement": "Percentage of absorbance change observed during the slow kinetic phase", "setting": "WT CYP3A4 [1]; 0.1 M phosphate pH 7.4", "result": 30, "unit": "%"}]}
{"molecule": "B1", "values": [{"measurement": "First Electron Transfer from CPR, kfast", "setting": "CPR; [9]", "result": "1.22 ± 0.03", "unit": "min⁻¹"}, {"measurement": "First Electron Transfer from CPR, kslow", "setting": "CPR; [9]", "result": "0.22 ± 0.02", "unit": "min⁻¹"}, {"measurement": "First Electron Transfer from CPR, percentage of absorbance change in the fast phase", "setting": "CPR; CO-saturated 0.1 M phosphate pH 7.4, 30 μM MDZ", "result": 64, "unit": "%"}]}
